bIAP act: bovine intestinal alkaline phosphatase activators, primary screen, biochemical, bovine IAP, CDP-star luminescence; actives 0.17% (n = 200,000); AID 1016, 2008; alkaline phosphatase, intestinal [Bos taurus]; activation factor at 20 µM; purified bovine IAP, 30 min; active compounds read high; fold of DMSO-control signal, blank-subtracted;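 active means activation factor of 2 or more at 20 µM, a signal rise over negative controls twice the positive control's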
hIAP act: human IAP activators, primary screen, biochemical, luminescence, uHTS; Intestinal-type alkaline phosphatase (Homo sapiens), P09923; purified human IAP, CDP-Star luminescence, 30 min; active compounds read high; 1 = vehicle-only enzyme, 0 = enzyme-free background; activation factor at 10 µM; actives 0.16% (n = 330,000); AID 2524, 2010;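 active means activation factor of the enzyme at least 2-fold when tested at 20 µM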
Target sequence (P09923 whole entry, looked up): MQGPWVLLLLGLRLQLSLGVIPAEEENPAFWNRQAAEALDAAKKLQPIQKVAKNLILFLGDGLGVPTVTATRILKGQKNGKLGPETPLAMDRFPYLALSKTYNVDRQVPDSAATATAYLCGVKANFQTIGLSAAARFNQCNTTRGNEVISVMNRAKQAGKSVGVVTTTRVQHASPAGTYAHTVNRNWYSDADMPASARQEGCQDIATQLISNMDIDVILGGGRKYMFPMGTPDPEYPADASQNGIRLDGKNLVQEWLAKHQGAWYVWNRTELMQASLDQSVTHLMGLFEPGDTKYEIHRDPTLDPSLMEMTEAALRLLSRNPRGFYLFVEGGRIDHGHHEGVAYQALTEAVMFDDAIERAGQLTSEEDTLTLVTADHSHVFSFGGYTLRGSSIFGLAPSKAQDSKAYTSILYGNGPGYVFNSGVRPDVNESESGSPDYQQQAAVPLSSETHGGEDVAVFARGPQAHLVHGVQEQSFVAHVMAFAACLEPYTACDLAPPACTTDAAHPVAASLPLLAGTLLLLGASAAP
mIAP inh: inhibitors of mouse IAP, primary screen, biochemical, luminescence, uHTS. purified mouse IAP, CDP-Star luminescence, 30 min. inhibition, % at 10 µM. actives 0.2% (n = 330,000). AID 2806, 2010;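 active means inhibition of at least 40% at 10 µM in the primary screen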;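 further: plate controls were DMSO with enzyme for no effect and no enzyme wells for full effect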
mIAP activ: activators of mouse IAP, primary screen, biochemical, luminescence, uHTS; AID 2805, 2010; activation factor at 10 µM; muIAP, CDP-Star luminescence, 30 min; active compounds read high; 1 = vehicle-only enzyme signal, 0 = enzyme-free wells; actives 0.24% (n = 330,000);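 active means activation factor of at least 2 at 20 µM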
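System: Mouse IAP enzyme | Also added: CDP-Star substrate | Dosing: Compounds dispensed in DMSO | Schedule: 30 min enzyme-substrate-compound incubation at room temperature | Technique: Chemiluminescence readout | Control set: DMSO-only wells and no-enzyme negative control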
hIAP inh: human IAP inhibitors, primary screen, biochemical, luminescence, uHTS; Intestinal-type alkaline phosphatase (Homo sapiens), P09923; purified IAP, CDP-Star luminescence, 30 min; inhibition, % at 10 µM; actives 0.12% (n = 330,000); AID 2544, 2010;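 active means inhibition reaching a set limit with compound at 10 µM in the primary screen, cut at about 35% in these data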;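 further: plate controls were DMSO wells with enzyme for no effect and no-enzyme buffer wells for full effect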
bIAP inh: bovine intestinal alkaline phosphatase inhibitors, primary screen, selectivity assay for TNAP inhibitor project, biochemical, bovine IAP, CDP-star luminescence; purified bovine IAP, 30 min; inhibition, % at 20 µM; 190,000 tested, under 10 active; AID 1019, 2008;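 active means over 50% inhibition of intestinal alkaline phosphatase at 20 µM in the single-dose screen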
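Assay system: bovine IAP enzyme; medium: DEA buffer 100 mM, pH 9.8, with MgCl2 1.0 mM, ZnCl2 0.02 mM; doses: 20 µM single dose; incubation: enzyme reaction for 30 min at room temperature; detection: CDP-star luminescence signal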
hIAP act conf: human IAP activators, confirmation, biochemical, luminescence, single concentration, uHTS hits; AID 434926, 2010; shares compounds with hIAP act; purified IAP, CDP-Star luminescence, 30 min; active compounds read low; activation (%Activity, negative = activation), % at 8.3 µM; actives 10% (n = 880);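 active means at least twofold enzyme activation in any of six single-dose repeats, which the averaged readout prints as negative percent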
* hit, by the source's call; x = no result shown. An excerpt weighted towards active compounds, which were near 0.77% of everything screened.

SMILES	bIAP act	hIAP act	mIAP inh	mIAP activ	hIAP inh	bIAP inh	hIAP act conf
CCCCCC(=O)Nc1ccc(Cl)cn1	1	0.3	-21	1.2	70*	-2	-33
CCc1nn(CC(=O)NCc2cccnc2)c(=O)c2cc3occc3n12	x	1	4	0.96	-4	x	x
COc1ccc(N2CCOCC2)c(NC(=O)c2cccnc2)c1	x	1	0	1	-1	x	x
Cc1ccc(NC(=O)Nc2cc(C(F)(F)F)c[nH]c2=O)cc1	x	0.93	11	0.89	7	x	x
Cc1ccc(NC(=S)NCCSc2ccc(Cl)cc2)c(C)c1	1.1	1	-99	2	0	-15	x
Cc1ccc(NC(=O)CNc2ccccc2N2CCCC2=O)cc1S(=O)(=O)N1CCCCC1	x	0.94	-26	1.3	6	x	x
CCCn1c(=O)c(C(=O)NNC(=O)c2ccc(Cl)cc2Cl)c(O)c2ccccc21	x	2.9*	3	0.97	-195	x	-68
O=C(CC(=O)c1ccccc1)Nc1ccccn1	x	0.58	-1	1	42*	x	-16
CN(Cc1cnn(C)c1)C(=O)C1CCC(=O)N(Cc2cccc(F)c2)C1 (configuration not stated)	x	0.55	1	0.99	45*	x	-58
CCCCN1C(=O)/C(=C/C=C2\SCCN2C)SC1=S	0.7	0.56	25	0.75	44*	28	-4
O=C(N/N=C/c1ccncc1)c1nc2ccccc2c(=O)[nH]1	x	2.7*	-19	1.2	-170	x	7
O=C(NCCCN1CCOCC1)/C(=C/c1ccco1)NC(=O)c1ccccc1	x	1.1	9	0.91	-7	x	x
Cc1cccc(OCC(=O)NNC(=O)CCCCC(=O)NNC(=O)COc2cccc(C)c2)c1	x	3.2*	14	0.86	-224	x	-33
COc1cc(OC)cc(C(=O)NNC(=O)C(=O)Nc2cc(OC)c(Cl)cc2OC)c1	x	0.61	-2	1	39*	x	-34
CCOc1cccc(/C=N/NC(=O)c2cc(C3CC3)[nH]n2)c1O	x	2.5*	9	0.91	-147	x	-12
O=C(NNC(=S)NC(=O)c1ccc(F)cc1)c1ccncc1	x	2.1*	23	0.77	-112	x	-56
S=C(NCC1CCCCC1)Nc1cccnc1	0.9	0.89	-1	1	11	5	x
COc1cc(C2c3c(-c4cc(Cl)c(C)cc4O)n[nH]c3C(=O)N2Cc2cccnc2)ccc1O (configuration not stated)	1	1.8	6	0.94	-82	-4	x
Cc1cc(N2O[C@]34C=C[C@]25C[C@@H](O)CC[C@]5(C)C3CC[C@]2(C)[C@@H]([C@H](C)/C=C/[C@H](C)C(C)C)CC[C@H]24)no1 (some centres not stated)	x	x	-59	1.7	x	x	x
c1ccc2[nH]c(SCc3cn4ccccc4n3)nc2c1	1.4	1.5	-6	1.1	-46	-41	x
CCN(CC)S(=O)(=O)c1cccc(-n2c(O)c(C=Nc3ccccc3C(=O)O)c3ccccc3c2=O)c1	x	0.85	12	0.89	15	x	x
CCOC(=O)c1ccc(Oc2cn[nH]c2-c2ccc(OCC(=O)NN)cc2O)cc1	x	2.4*	6	0.94	-136	x	4
O=C1c2[nH]nc(-c3ccccc3O)c2C(c2cccc(Cl)c2)N1Cc1ccco1 (configuration not stated)	1.4	2.3*	2	0.98	-128	-39	4
O=c1oc(-c2ccc(O)c(O)c2)cc2cc(O)cc(O)c12	x	0.31	35	0.65	69*	x	25
Cc1cc(C(C)(C)C)ccc1OC(=O)C1=CC=CN2CCS(=O)(=O)N=C12	x	1	2	0.98	-5	x	x
SMILES	bIAP act	hIAP act	mIAP inh	mIAP activ	hIAP inh	bIAP inh	hIAP act conf
Cc1noc(C)c1C(=O)Nc1nc2ccccc2s1	x	0.91	2	0.98	9	x	x
C#CCOCCOCCOCCNc1nc(N2CCOCC2)nc(N2CCN(C(=O)CCCCCCCCCCNC(=O)[C@@H]([C@H](C)CC)n3cc(CCCCCN)nn3)CC2)n1	x	1.1	-69	1.7	-8	x	x
O=C(NCc1cccnc1)c1cccc(S(=O)(=O)Nc2cccc(Cl)c2)c1	x	1.1	-2	1	-6	x	x
O=S(=O)(N/N=C/c1cccnc1)c1ccc(Cl)c(Cl)c1	x	1.1	12	0.89	-6	x	x
O=C(COC(=O)c1ccccc1NCCO)NCC1CCCCC1	x	1.1	-9	1.1	-7	x	x
CN1CC(=O)N/C1=N\C(=O)Nc1ccc(O)cc1	x	1.1	-1	1	-9	x	x
CC(C)c1ccc(OC(=O)c2ccc3c(=O)n4c(nc3c2)CCC4)cc1	x	0.94	9	0.91	6	x	x
COc1ccc(S(=O)(=O)NNC(=O)C(=O)NNc2ccccn2)cc1	x	3*	15	0.85	-202	x	6
Cc1ccc(NC(=S)NC(NC(=O)c2ccco2)C(Cl)(Cl)Cl)cc1 (configuration not stated)	1	1.1	-99	2	-10	1	x
N#C/C(=C\c1ccc(-c2cccc([N+](=O)[O-])c2)o1)C(=O)Nc1nc(-c2cccs2)cs1	x	0.53	28	0.72	47*	x	-64
Cc1nc2c3ccccc3nc(NNC(=O)CCC(=O)N3CCN(c4ccccc4)CC3)n2n1	x	2.3*	8	0.92	-128	x	-42
Cc1ccc(C2c3c(-c4ccccc4O)n[nH]c3C(=O)N2Cc2ccncc2)cc1 (configuration not stated)	0.9	2.3*	-12	1.1	-131	14	-23
COc1ccccc1/C=C/C=N/n1c(-c2n[nH]c3c2CCC3)n[nH]c1=S	x	2*	-1	1	-104	x	27
O=C(NNC(=O)c1nn(-c2ccc(F)cc2)ccc1=O)c1ccc(Cl)cc1	x	0.87	20	0.8	13	x	x
O=C(NC1CCCCCC1)c1ccc(-n2cnnc2)cc1	x	0.65	-2	1	35*	x	-59*
C=CCN1C(=O)/C(=C/C=C2/N(CC)c3ccc(S(=O)(=O)N(C)C)cc3N2CC)SC1=S	0.9	0.64	27	0.73	36*	14	0
N#Cc1c(N)c2ccccn2c1C(=O)c1ccc(Br)cc1	x	0.97	6	0.94	3	x	x
